Measured values from ChEMBL document CHEMBL1144474, “Synthesis and anti-HIV-1 activity evaluation of 5-alkyl-2-alkylthio-6-(arylcarbonyl or alpha-cyanoarylmethyl)-3,4-dihydropyrimidin-4(3H)-ones as novel non-nucleoside HIV-1 reverse transcriptase inhibitors” (J Med Chem, 2007).
pIC50: −log10 of the molar value.

Key:
[1] = tested on: Human immunodeficiency virus 1; test: Antiviral activity against wild type HIV1 3B in MT4 cells after 4 days by MTT method; assay type: functional, organism-based; conditions: Human immunodeficiency virus 1, 3B, MT4, 96 h
Outline: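 MT-4 cells at 1 × 10⁵ cells/mL infected with HIV-1 IIIB (titrated as CCID₅₀) at MOI 0.02, then plated right away into serial compound dilutions (DMSO stocks, 50 mM or higher). After 4 days at 37 °C, viable cells were counted by MTT. IC₅₀ is the concentration giving 50% protection from viral cytopathogenicity.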

[2] = Selectivity index, CC50 for MT4 cells/IC50 for HIV1 3B; assay type: functional
Outline: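 Ratio of CC₅₀ in uninfected MT-4 cells to IC₅₀ against HIV-1 IIIB cytopathogenicity in MT-4 cells. Both values come from the 4-day, 37 °C MTT read-out, run in parallel.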

[3] = Cytotoxicity against MT4 cells after 4 days by MTT method; assay type: cell-based; conditions: human
Outline: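 Uninfected MT-4 cells were run in parallel with the infected cultures across a range of compound concentrations (DMSO stocks, 50 mM or higher). After 4 days at 37 °C, viability was read by MTT. CC₅₀ is the concentration that cuts normal cell viability by 50%.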

[4] = Cytotoxicity against mock-infecected human PBMC; assay type: cell-based; conditions: mock-infected PBMC
[5] = tested on: Human immunodeficiency virus 1; test: Antiviral activity against HIV1 3B in human PBMC assessed by measuring p24 antigen production after 7 days by ELISA; assay type: functional, organism-based; conditions: Human immunodeficiency virus 1, 3B, 168 h
Outline: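 Donor PBMCs were isolated by density centrifugation, stimulated with PHA for 3 days and washed in PBS. Cells (2 × 10⁵/200 µL) were plated in serial compound dilutions and infected with HIV at 1000 CCID₅₀ per mL. On day 4, medium was partly replaced with fresh medium containing compound. p24 antigen in the supernatant was measured by ELISA on day 7.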

[6] = Selectivity index, CC50 for PBMC/IC50 for HIV1 3B; assay type: functional

Row | Compound | pIC50 [1] | Ratio CC50/IC50 [2] | CC50 at 96 h [3] [µM] | CC50 [4] [µM] | pIC50 [5] | Ratio CC50/IC50 [6]
1 | COc1ccc(CSc2nc(C(C#N)c3ccccc3)c(C(C)C)c(=O)[nH]2)cc1 (configuration not stated) | 5.45 | 8 | 26.8 |  |  | 
2 | CCc1c(C(=O)c2ccccc2)nc(SC2CCCC2)[nH]c1=O | 5.33 | 13 | 60.4 |  |  | 
3 | N#CC(c1cc(=O)[nH]c(SC2CCCC2)n1)c1cccc2ccccc12 (configuration not stated) | < 4.64 | <1 | 22.8 |  |  | 
4 | Cc1c(C(C#N)c2ccccc2)nc(SC2CCCC2)[nH]c1=O (configuration not stated) | 5.20 | 9 | 59 |  |  | 
5 | CCSc1nc(C(C#N)c2cccc3ccccc23)c(CC)c(=O)[nH]1 (configuration not stated) | 5.93 | 103 | 122 |  |  | 
6 | CC(C)c1c(C(=O)c2cccc3ccccc23)nc(SC2CCCC2)[nH]c1=O | 4.96 | 2 | 24.7 |  |  | 
7 | CCc1c(C(C#N)c2c(Cl)cccc2Cl)nc(SCc2ccc([N+](=O)[O-])cc2)[nH]c1=O (configuration not stated) | 5.65 | 11 | 23.5 |  |  | 
8 | Cc1c(C(C#N)c2ccccc2)nc(SC(C)C)[nH]c1=O (configuration not stated) | 8.70 | 4600 | 10.8 |  |  | 
9 | CCc1c(C(C#N)c2cccc3ccccc23)nc(SCC(=O)c2ccc(Cl)cc2)[nH]c1=O (configuration not stated) | ≤ 4.45 | <=3 | 117 |  |  | 
10 | O=C(CSc1nc(C(=O)c2cccc3ccccc23)cc(=O)[nH]1)c1ccccc1 | < 3.52 |  | > 304 |  |  | 
11 | Cc1c(C(C#N)c2cccc3ccccc23)nc(SCC(=O)c2ccccc2)[nH]c1=O (configuration not stated) | 7.05 | 1500 | 164 | 69.9 | 6.00 | 70
12 | C=CCSc1nc(C(C#N)c2cccc3ccccc23)c(CC)c(=O)[nH]1 (configuration not stated) | 6.24 | >585 | > 346 |  |  | 
13 | CCc1c(C(C#N)c2ccccc2)nc(SCc2ccc([N+](=O)[O-])cc2)[nH]c1=O (configuration not stated) | 5.88 | 26 | 34.2 |  |  | 
14 | CC(C)Sc1nc(C(C#N)c2cccc3ccccc23)cc(=O)[nH]1 (configuration not stated) | 6.18 | 82 | 53.2 |  |  | 
15 | CCSc1nc(C(=O)c2ccccc2)cc(=O)[nH]1 | < 3.61 | <1 | 247 |  |  | 
16 | CCc1c(C(C#N)c2ccccc2)nc(SC(C)C)[nH]c1=O (configuration not stated) | 6.19 | 91 | 58 |  |  | 
17 | C=CCSc1nc(C(=O)c2cccc3ccccc23)c(CC)c(=O)[nH]1 | 4.77 | 12 | 210 |  |  | 
18 | CCc1c(C(C#N)c2cccc3ccccc23)nc(SC(C)C)[nH]c1=O (configuration not stated) | 6.62 | >1400 | > 344 | > 68.9 | 5.78 | >41
19 | CCc1c(C(=O)c2cccc3ccccc23)nc(SC(C)C)[nH]c1=O | 5.17 | 26 | 179 |  |  | 
